Source: PubChem (Johns Hopkins Ion Channel Center)
The list is not random: actives were taken first. Their share in the collection is about 3.7%.
KCNQ1 inh – blocks the human KCNQ1 potassium channel; P51787; CHO-K1 KCNQ1, FluxOR thallium flux fluorescence; hits give high values; B-score at 10 µM; 310,000 compounds, 1.3% hits;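 active means compounds whose thallium flux B-score, printed positive for inhibition, exceeds three library SD while starting fluorescence stays within three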;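 further: channel opened by potassium depolarization with thallium stimulus after 20 min compound exposure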
KCNQ1 pot – human KCNQ1 channel potentiation or activation; P51787; CHO-K1 KCNQ1, thallium flux FluxOR fluorescence; hits give high values; B-score at 10 µM; 310,000 compounds, 0.35% hits; AID 2648;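 active means fluorescence ratio B-score, a plate-corrected score, at least three library SD, with initial intensity B-score within 5 SD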
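Material: CHO-K1 cells stably expressing KCNQ1. Medium: assay buffer for compound exposure, DMSO matched across wells. Reagent: K+/Tl+ depolarizing stimulus. Compound dosing: single-concentration screen. Times: 37 °C overnight plating, 90-min dark dye load, 20-min compound pretreatment. Technique: FluxOR Tl+ flux fluorescence.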
KCNK9 inh – blocks the human KCNK9 two-pore domain potassium channel; 310,000 compounds, 1.2% hits; Q9NPC2; AID 488922; B-score at 10 µM; HEK293 KCNK9, FluxOR thallium flux fluorescence; hits give low values;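 active means ratio B-score over 3 SD below the library mean, with starting fluorescence within 5 SD of its mean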;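 further: negative B-score means less thallium flux so channel inhibition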
hERG rescue – compounds protecting human hERG from proarrhythmic drug block; AID 1511; CHO-hERG, FluxOR thallium flux, dofetilide IC70 present; 310,000 compounds, 0.51% hits; Q12809; activation (rescue from dofetilide block), less the hit threshold, % at 10 µM;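 active means activation above the mean of controls blocked by dofetilide plus 5 SD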;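 further: thallium influx through hERG after potassium depolarization seen as dye fluorescence rise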
KCNK3 block – human KCNK3 channel inhibition, primary screen. O14649. CHO-KCNK3 thallium flux, FluxOR fluorescence; hits give low values. B-score at 10 µM. 340,000 compounds, 0.84% hits. AID 602410;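 active means B-score under library mean minus 4 SD, starting fluorescence ratio at most library mean plus 5 SD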;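 further: more negative B-score means stronger inhibition of thallium flux through KCNK3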
Kir21 block – inhibitors of mouse Kir2.1 inward-rectifier potassium channel | P35561 | HEK293-Kir2.1, FluxOR thallium flux fluorescence; hits give low values | 310,000 compounds, 0.85% hits | B-score at 10 µM;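 active means fluorescence ratio B-score at or below minus 3 SD of library scores, with starting-brightness B-score within 2 SD, cut at about -4.2 in these data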;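 further: channel flux triggered by added potassium and thallium sulfate stimulus; B-score of peak minus minimum fluorescence over baseline after thallium stimulus; more negative B-score means stronger Kir2.1 block with less thallium influx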
Target sequence (P35561 whole entry, looked up): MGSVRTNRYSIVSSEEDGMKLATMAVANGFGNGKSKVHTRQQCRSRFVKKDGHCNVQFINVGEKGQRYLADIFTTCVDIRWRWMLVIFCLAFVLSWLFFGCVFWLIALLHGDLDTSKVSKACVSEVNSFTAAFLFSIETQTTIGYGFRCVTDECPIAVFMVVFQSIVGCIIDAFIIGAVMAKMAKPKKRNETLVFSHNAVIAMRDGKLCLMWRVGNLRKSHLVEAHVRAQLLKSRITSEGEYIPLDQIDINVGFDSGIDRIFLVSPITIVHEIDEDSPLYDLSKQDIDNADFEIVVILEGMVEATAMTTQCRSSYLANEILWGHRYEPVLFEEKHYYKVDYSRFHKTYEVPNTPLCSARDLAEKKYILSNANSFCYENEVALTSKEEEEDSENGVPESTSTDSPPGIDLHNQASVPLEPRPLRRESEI
Numbers stand for hits; – = inactive; · = no result shown.

SMILES	KCNQ1 inh	KCNQ1 pot	KCNK9 inh	hERG rescue	KCNK3 block	Kir21 block
NNc1nc2ccccc2c(=O)n1Cc1ccccc1	–	–	–	–	–	–
O=C(O)C1CCCC[C@H]1C(=O)Nc1ncc([N+](=O)[O-])s1 (some centres undefined)	·	·	·	·	–	·
O=C(Nc1ccccc1N1CCN(c2ccc(F)cc2)CC1)C12CC3CC(CC(C3)C1)C2	–	–	-7	–	–	–
Cc1[nH]n(-c2ccc(Cl)cc2)c(=O)c1C(=O)c1ccccc1	–	–	–	–	–	–
O=C(COc1coc(CN2CCN(c3ccccc3F)CC2)cc1=O)NCC1CCCO1 (centres undefined)	–	–	–	–	–	–
CC1=NNC(=O)C1C(c1ccc(F)cc1)C(C#N)C#N (centres undefined)	–	–	–	–	–	-4.3
COc1ccccc1CNS(=O)(=O)CCNCCc1ccccc1	·	·	·	·	–	·
CCc1ccc(NC(=O)CN2CCCN(S(=O)(=O)c3ccc(F)cc3)CC2)cc1	–	–	–	–	–	–
O=[N+]([O-])c1ccc(N/N=C/C=C/c2ccco2)cc1	–	–	-7.2	–	–	–
COc1cccc(-n2ccnc2SCC(=O)N2CCCc3ccccc32)c1	–	–	–	–	–	-7.55
COc1ccc2cc(CNCCOCCOCCNCc3ccc4cc(OC)ccc4c3)ccc2c1	·	·	·	·	–	·
O=C1c2ccccc2C(=O)N1Cc1nc2ccccc2c(=O)n1CCCn1ccnc1	–	–	–	9.8	–	–
CCOC(=O)C1(CCOc2ccccc2)CCN(Cc2ccc(O)c(OC)c2)CC1	–	–	–	–	–	–
O=C(NC12CC3CC(CC(C3)C1)C2)c1cc([N+](=O)[O-])ccc1N1CCOCC1	7	–	–	–	–	–
CC(=O)c1ccc(NC(=O)C(C)N(C)CC(=O)Nc2ccc(N3CCOCC3)cc2)cc1 (centres undefined)	–	–	–	4.6	–	–
Cn1c(=O)[nH]c(=O)c2c1nc(CN1CCN(Cc3ccccc3)CC1)n2CC(N)=O	–	–	–	–	–	–
CCOc1cc(CNCc2ccccc2)ccc1OCc1ccc(Cl)cc1	7	–	–	–	–	–
CCOC(=O)c1cc(CC)sc1NC(=O)CN1CCN(C(=O)c2ccco2)CC1	–	23	–	–	–	–
Cn1c(CC(=O)Nc2ccc(Cl)cc2)nnc1SCC(=O)N1CCOCC1	–	–	–	–	–	–
C=CCn1c(SCC(=O)c2ccc(OC)cc2)nnc1-c1ccc2c(c1)OCO2	–	–	–	–	–	–
Cc1cccc2cc3c(N)c(C(=O)Nc4ccc(N5CCOCC5)cc4)sc3nc12	–	–	–	–	-11	–
Cc1ccc(-n2cc(-c3ccc([N+](=O)[O-])cc3)[nH]c2=S)c(C)c1	–	–	–	7.2	–	–
CCN(CC)CCN1c2ccccc2Sc2ccccc21	–	–	–	–	–	-4.7
N#CCCN(Cc1ccccc1)S(=O)(=O)c1cccs1	–	–	–	–	–	–
COCCN1Cc2cccc(C(=O)Nc3ccc(-c4nc5ccccc5[nH]4)cc3)c2C1=O	–	–	–	–	–	–
SMILES	KCNQ1 inh	KCNQ1 pot	KCNK9 inh	hERG rescue	KCNK3 block	Kir21 block
C/C(N)=C(/C#N)C(=O)COC(=O)c1cc(-c2cccc3ccccc23)nc2ccccc12	6	–	–	–	–	–
CC1CCCC(NC(=O)c2ccc3c(c2)NC(=O)CS3)C1C (centres undefined)	–	–	–	–	–	–
COc1ccc(NC(=O)/C(=C/c2ccc(OC(C)=O)c(OC)c2)NC(C)=O)cc1	–	88	–	–	–	–
CCc1ccc(/C=C\C(=O)N2CCCC2)cc1	–	–	–	–	–	–
O=C(/C=C/c1ccccc1)OCN1C(=O)c2ccccc2C1=O	–	–	–	–	–	–
COc1ccccc1C(=O)NC(=S)NNC(=O)c1sc2ccccc2c1Cl	–	46	–	86	–	–
CC(C)CN(CC(C)C)C(=O)Nc1cccc([N+](=O)[O-])c1	–	–	–	–	–	–
CCOc1cccc(CN(C)CC2CCCN(CCc3ccc(Cl)cc3)C2)c1O (centres undefined)	–	–	–	–	–	-7.3
